For series [1], the system named is Rattus norvegicus. Description: Antiinflammatory activity in Wistar rat model of LPS-induced uveitis assessed as reduction in infiltrating cells in aqueous humor at 10 ug/10ul/eye administered 24 hrs after LPS stimulation and measured after 1 hr by hemocytometry relative to control. As to conditions: dose 10 µg. It counts as functional.
The nature of series [2]: Half life in Wistar rat at 10 mg/kg, po. The class given is ADME, organism-based. As to conditions: in vivo.
Series [3] is described as follows: AUClast in Wistar rat at 10 mg/kg, po. It counts as ADME, organism-based. Also noted: dose 10 mg/kg. The settings on record: in vivo.
A short description of series [4]: Cmax in Wistar rat at 10 mg/kg, po. The class given is ADME, organism-based. Further details: route oral, dose 10 mg/kg. As to conditions: in vivo.
The subject of series [5] is Rattus norvegicus. Description: Antiinflammatory activity in Wistar rat model of LPS-induced uveitis assessed as reduction in infiltrating cells in aqueous humor at 0.1 mg/kg, po administered 24 hrs after LPS stimulation and measured after 1 hr by hemocytometry relative to control. It counts as functional.
Series [6] can be described thus: Genotoxicity in Salmonella typhimurium TA98 in presence of rat liver S9 fraction at 0.039 to 5 mg by Ames test. It counts as toxicity, subcellular, Salmonella enterica subsp. enterica serovar Typhimurium. The settings on record: dose 0.039-5 mg. An outline of the steps: (§1)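 Ames reverse mutation test in S. typhimurium TA98 and TA100 with rat liver S9 activation, doses 0.039–5 mg/plate (eight levels); mutagenicity and cytotoxicity scored.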
(The Ames test detects mutagens through reverse mutation in bacteria.)

A short description of series [7]: Inhibition of PDE-4 in human PBMC assessed as LPS-induced TNFalpha production incubated for 15 mins followed by LPS stimulation and measured after 18 hrs by ELISA relative to control. An outline of the steps:
(§2)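 PBMC isolated from healthy volunteers' blood in cell preparation tubes, suspended in RPMI; 0.5 million cells/well pre-incubated with compound 15 min at 37 °C, then stimulated with E. coli LPS (B4) 1 µg/mL for 18 h at 37 °C, 5% CO2; medium TNF-α measured by ELISA.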
Background: An ELISA detects its analyte on a solid surface through an enzyme-linked reagent.

The nature of series [8]: Tmax in Wistar rat at 10 mg/kg, po. It counts as ADME, organism-based. The settings on record: in vivo.
Series [9] concerns Mus musculus. Description: Antiinflammatory activity in Swiss albino mouse model of LPS-induced sepsis assessed as reduction in TNFalpha production at 3 mg/kg, po administered 30 mins before LPS stimulation and measured after 90 min by ELISA relative to control. It counts as functional. The settings on record: 2 h, time 120 min. The procedure, abridged:
(§3)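 Female Swiss albino mice fasted 20 h with water, dosed orally in 0.5% Tween 80/0.25% CMC sodium; vehicle-only controls. 500 µg E. coli LPS (B4) in PBS i.p. 30 min later; retro-orbital bleed 90 min post-LPS, blood held overnight at 4 °C, serum TNF-α by mouse ELISA; % inhibition.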

Series [10] is described as follows: Oral bioavailability in Wistar rat at 10 mg/kg. The class given is ADME, organism-based. The settings on record: in vivo.
Series [11] deals with Rattus norvegicus. Description: Antiinflammatory activity in Sprague-Dawley rat model of LPS-induced COPD and asthma assessed as reduction in total cell count in BALF at 1 mg/kg, po administered 30 mins before LPS stimulation and measured after 6 hrs relative to control. The settings on record: time 6.5 hrs. It counts as functional.
A short description of series [12]: Genotoxicity in Salmonella typhimurium TA100 in presence of rat liver S9 fraction at 0.039 to 5 mg by Ames test. The class given is toxicity, subcellular, Salmonella enterica subsp. enterica serovar Typhimurium. As to conditions: dose 0.039-5 mg. An outline of the steps:
as §1

Series [13] is described as follows: Volume of distribution in Wistar rat at 5 mg/kg, iv. The settings on record: in vivo. It counts as ADME, organism-based.
Series [14] relates to Rattus norvegicus. Description: Antiinflammatory activity in Sprague-Dawley rat model of LPS-induced COPD and asthma assessed as reduction in total cell count in BALF at 0.3 mg/kg, po administered 30 mins before LPS stimulation and measured after 6 hrs relative to control. It counts as functional. As to conditions: time 6.5 hrs.
Series [15] relates to PBMC. In words: Inhibition of PDE-4 in human PBMC assessed as LPS-induced TNFalpha production at 100 nM incubated for 15 mins followed by LPS stimulation and measured after 18 hrs by ELISA relative to control. As to conditions: time 1095.0 min. The procedure, abridged: as §2
Series [16] concerns the target T1, 3',5'-cyclic-AMP phosphodiesterase 4B (Homo sapiens, UniProt Q07343). In words: Inhibition of human PDE4B using [3H]cAMP as substrate at 100 nM incubated for 5 mins followed by substrate addition and measured after 10 mins by scintillation proximity assay relative to control. The settings on record: time 15.0 min. An outline of the steps:
(§4)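 Purified human PDE-4B2 in 50 mM Tris pH 7.4, 8.3 mM Mg2+, 1% DMSO final, enzyme converting 10–20% of substrate; 5 min pre-incubation at 37 °C, then 0.5 µM cAMP with ~50,000 cpm [3H]-cAMP for 10 min; stopped with yttrium silicate SPA beads containing 18 mM ZnSO4, read after >30 min settling. Background = no enzyme; IC50 from 8–10-point 4-parameter fit.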

Series [17] concerns the target T1, 3',5'-cyclic-AMP phosphodiesterase 4B. In words: Inhibition of human PDE4B using [3H]cAMP as substrate incubated for 5 mins followed by substrate addition and measured after 10 mins by scintillation proximity assay. An outline of the steps: as §4
Series [18] in a line: Half life in Wistar rat at 5 mg/kg, iv. The class given is ADME, organism-based. The settings on record: in vivo.
Series [19] in a line: Initial concentration in Wistar rat at 5 mg/kg, iv. It counts as ADME, organism-based. The settings on record: in vivo.
The nature of series [20]: AUClast in Wistar rat at 5 mg/kg, iv. Also noted: dose 5 mg/kg. The settings on record: in vivo. It counts as ADME, organism-based.
The subject of series [21] is Rattus norvegicus. Description: Antiinflammatory activity in Wistar rat model of LPS-induced uveitis assessed as reduction in infiltrating cells in aqueous humor at 1 mg/kg, po administered 24 hrs after LPS stimulation and measured after 1 hr by hemocytometry relative to control. The class given is functional.
The test system of series [22] is Rattus norvegicus. Description: Antiinflammatory activity in Wistar rat model of LPS-induced uveitis assessed as reduction in infiltrating cells in aqueous humor at 0.5 mg/kg, po administered 24 hrs after LPS stimulation and measured after 1 hr by hemocytometry relative to control. It counts as functional.
The subject of series [23] is Mus musculus. In words: Antiinflammatory activity in Swiss albino mouse model of LPS-induced sepsis assessed as reduction in TNFalpha production at 1 mg/kg, po administered 30 mins before LPS stimulation and measured after 90 min by ELISA relative to control. As to conditions: 2 h, time 120 min. The class given is functional. The procedure, abridged: as §3
Series [24] concerns Mus musculus. Description: Antiinflammatory activity in Swiss albino mouse model of LPS-induced sepsis assessed as reduction in TNFalpha production at 0.3 mg/kg, po administered 30 mins before LPS stimulation and measured after 90 min by ELISA relative to control. It counts as functional. As to conditions: 2 h, time 120 min. An outline of the steps: as §3
Series [25] is described as follows: Clearance in Wistar rat at 5 mg/kg, iv. The class given is ADME, organism-based. The settings on record: in vivo.
Series [26] deals with Rattus norvegicus. Description: Antiinflammatory activity in Wistar rat model of LPS-induced uveitis assessed as reduction in infiltrating cells in aqueous humor at 3 mg/kg, po administered 24 hrs after LPS stimulation and measured after 1 hr by hemocytometry relative to control. The class given is functional.
Series [27] has as its system Rattus norvegicus. Description: Antiinflammatory activity in Sprague-Dawley rat model of LPS-induced COPD and asthma assessed as reduction in total cell count in BALF at 0.1 mg/kg, po administered 30 mins before LPS stimulation and measured after 6 hrs relative to control. It counts as functional. The settings on record: time 6.5 hrs.
Series [28] has as its system Rattus norvegicus. Description: Antiinflammatory activity in Sprague-Dawley rat model of LPS-induced COPD and asthma assessed as reduction in total cell count in BALF at 10 mg/kg, po administered 30 mins before LPS stimulation and measured after 6 hrs relative to control. It counts as functional. The settings on record: time 6.5 hrs.
Series [29] concerns Rattus norvegicus. Description: Antiinflammatory activity in Sprague-Dawley rat model of LPS-induced COPD and asthma assessed as reduction in total cell count in BALF at 3 mg/kg, po administered 30 mins before LPS stimulation and measured after 6 hrs relative to control. It counts as functional. As to conditions: time 6.5 hrs.
The test system of series [30] is Rattus norvegicus. In words: Antiinflammatory activity in Sprague-Dawley rat model of LPS-induced COPD and asthma assessed as reduction in neutrophil influx in BALF at 10 mg/kg, po administered 30 mins before LPS stimulation and measured after 6 hrs relative to control. It counts as functional. As to conditions: time 6.5 hrs.
Series [31] relates to Rattus norvegicus. Description: Antiinflammatory activity in Sprague-Dawley rat model of LPS-induced COPD and asthma assessed as reduction in total cell count in BALF at 30 mg/kg, po administered 30 mins before LPS stimulation and measured after 6 hrs relative to control. It counts as functional. As to conditions: time 6.5 hrs.
The test system of series [32] is PBMC. Description: Inhibition of PDE-4 in human PBMC assessed as LPS-induced TNFalpha production at 1000 nM incubated for 15 mins followed by LPS stimulation and measured after 18 hrs by ELISA relative to control. The settings on record: time 1095.0 min. An outline of the steps: as §2

T1 sequence (Q07343 whole entry): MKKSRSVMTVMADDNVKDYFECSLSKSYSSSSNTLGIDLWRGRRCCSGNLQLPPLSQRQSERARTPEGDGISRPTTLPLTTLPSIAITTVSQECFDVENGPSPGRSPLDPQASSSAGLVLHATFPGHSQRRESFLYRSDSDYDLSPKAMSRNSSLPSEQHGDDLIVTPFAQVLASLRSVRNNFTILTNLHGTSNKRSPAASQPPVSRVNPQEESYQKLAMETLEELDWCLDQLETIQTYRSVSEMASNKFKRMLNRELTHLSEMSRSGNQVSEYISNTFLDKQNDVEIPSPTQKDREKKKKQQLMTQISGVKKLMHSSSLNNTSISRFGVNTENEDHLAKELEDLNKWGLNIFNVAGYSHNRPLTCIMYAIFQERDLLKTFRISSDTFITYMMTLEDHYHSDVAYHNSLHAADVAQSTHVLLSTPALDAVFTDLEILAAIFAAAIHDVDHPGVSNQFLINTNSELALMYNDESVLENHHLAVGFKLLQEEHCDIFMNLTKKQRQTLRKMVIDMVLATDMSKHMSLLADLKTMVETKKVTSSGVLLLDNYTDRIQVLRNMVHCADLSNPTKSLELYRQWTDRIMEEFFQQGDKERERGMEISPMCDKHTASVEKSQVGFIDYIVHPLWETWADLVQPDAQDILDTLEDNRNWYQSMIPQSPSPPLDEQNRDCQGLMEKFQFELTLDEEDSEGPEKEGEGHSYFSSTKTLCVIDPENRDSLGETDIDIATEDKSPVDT

For `C[C@@H]1C[C@H]2[C@@H]3CCC4=CC(=O)C=C[C@]4(C)[C@@]3(F)[C@@H](O)C[C@]2(C)[C@@]1(O)C(=O)CO` [DEXAMETHASONE], the “inhibition (INH)” value in the series with Rattus norvegicus [1] came out at 79.1%.

Take `O=C(NC1CCC(O)CC1)c1csc(-c2ccc(OC(F)F)c3oc4ccccc4c23)n1` (configuration not stated): the values for the half-life in [2] and in series [18] were 5 h and 1.9 h, respectively. The AUC(0-t) (usually exposure summed from dosing to a finite time, without extrapolation to infinity) is 11500 ng·h/mL in series [3] and 13700 ng·h/mL in series [20]. In addition, the Cmax (in general, the maximum level reached in the sampled fluid or tissue) in series [4] stood at 1400 ng/mL. Moreover, the inhibition in vivo (as a rule, the percentage by which the read-out fell short of the control) at 0.1 mg/kg in the series on Rattus norvegicus [5] was determined as 43.6%; in the series with Rattus norvegicus [27], 52.8%. In addition, the Activity entry in [6] and in series [12] was “Non-Toxic” in each case. The IC50 (in general, the point on the concentration scale where inhibition reaches its midpoint) in series [7] was 31 nM; in series [17], 63.5 nM. Moreover, the Tmax (in general, the time at which the peak concentration occurs) in series [8] amounted to 4.8 h. The results for the inhibition in vivo at 3 mg/kg in the series with Mus musculus [9], in the series with Rattus norvegicus [26] and in the series with Rattus norvegicus [29] were 82.2%, 96.9% and 70.9%, respectively. Moreover, in [10], the bioavailability (commonly the share of a dose that reaches the circulation, judged against a reference dose that is usually intravenous) is 42%. In addition, the results for the inhibition in vivo at 1 mg/kg in the series with Rattus norvegicus [11], in the series on Rattus norvegicus [21] and in the series on Mus musculus [23] were 60.7%, 90.3% and 34.2%, respectively. Moreover, the Vd – broadly, a proportionality between amount in the body and measured concentration, not a real space – in series [13] amounted to 1 L/kg. Further, the inhibition in vivo at 0.3 mg/kg in the series on Rattus norvegicus [14] was found to be 34.6%; in the series with Mus musculus [24] it was 16.4%. The inhibition (as a rule, how much of the control response was suppressed) with PBMC [15] came out at 77.7%; in series [16] it was 65.3%; in the series with PBMC [32], 93.8%. The C0 in [19] stood at 4000 ng/mL. The inhibition in vivo at 0.5 mg/kg with Rattus norvegicus [22] turned out to be 54.4%. In series [25], the clearance (commonly the volume of plasma or blood freed of the substance per unit of time) is 6.67 mL/min/kg. Further, the inhibition in vivo at 10 mg/kg came out at 75.2% in the series with Rattus norvegicus [28] and 58% in the series with Rattus norvegicus [30]. Besides, the inhibition in vivo at 30 mg/kg in the series with Rattus norvegicus [31] is 78.7%.

The values above are taken from ChEMBL document CHEMBL4715779, “In vivo effective dibenzo[b,d]furan-1-yl-thiazoles as novel PDE-4 inhibitors” (Bioorg Med Chem, 2016).
